ChEMBL document CHEMBL2021927, “Synthesis and evaluation of the cytotoxicities of tetraindoles: observation that the 5-hydroxy tetraindole (SK228) induces G₂ arrest and apoptosis in human breast cancer cells” (J Med Chem, 2012)

How the values were obtained:
[1] = system: MCF7; assay: Ratio of IC50 for cyclic tetramer to compound for human MCF7 cells after 48 hrs by MTT assay; type: functional
[2] = Growth inhibition of human U87MG cells after 48 hrs by MTT assay; type: functional, cell-based, U-87MG ATCC; details: U-87 MG
[3] = system: Detroit 551; assay: Selectivity ratio of IC50 for human Detroit 551 cells to IC50 for human SW620 cells
[4] = system: Detroit 551; assay: Selectivity ratio of IC50 for human Detroit 551 cells to IC50 for human A549 cells
[5] = system: MDA-MB-231; assay: Cell cycle arrest in human MDA-MB-231 cells at accumulation at G2/M phase at 0.8 uM after 24 hrs by propidium iodide staining-based flow cytometric analysis (reference value: 30%); type: functional
[6] = system: MDA-MB-231; assay: Antiproliferative activity against human MDA-MB-231 cells assessed as decrease in cell count at 0.1 to 0.8 uM by trypan blue dye exclusion assay; type: functional, cell-based; details: TDE = time-dependent effect
How it was run: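 MDA-MB-231 cells seeded at 2 × 10^5 per well in 6-well plates, treated 24 h later in triplicate with compound (0.1–0.8 μM) or DMSO vehicle in 10% FBS DMEM/F12. Cells harvested by trypsinization at 24, 48 and 72 h, stained with 0.4% trypan blue and counted on a hemocytometer; three independent experiments.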

[7] = system: MDA-MB-231; assay: Induction of apoptosis in human MDA-MB-231 cells assessed as increase in late apoptotic cells at 0.4 uM by annexinV propidium iodide staining-based flow cytometric analysis; type: functional, cell-based; details: TDE = time-dependent effect
How it was run: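 MDA-MB-231 cells treated with 0.4 μM, washed twice in PBS and stained with annexin V-FITC/propidium iodide. Populations scored as viable (both negative), early apoptotic (annexin V positive, PI negative) or late apoptotic/dead (both positive).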

[8] = system: MDA-MB-361; assay: Selectivity ratio of IC50 for human Detroit 551 cells to IC50 for human MDA-MB-361 cells
[9] = system: MDA-MB-468; assay: Growth inhibition of human MDA-MB-468 cells after 48 hrs by MTT assay; type: functional, cell-based; details: MDA-MB-468, 48 h
[10] = system: Detroit 551; assay: Selectivity ratio of IC50 for human Detroit 551 cells to IC50 for human U87MG cells
[11] = system: SW-620; assay: Growth inhibition of human SW620 cells after 48 hrs by MTT assay; type: functional, cell-based; details: SW-620, 48 h
[12] = system: MDA-MB-231; assay: Cell cycle arrest in human MDA-MB-231 cells at accumulation at S phase at 0.8 uM after 48 hrs by propidium iodide staining-based flow cytometric analysis (reference value: 20%); type: functional
[13] = system: MDA-MB-468; assay: Selectivity ratio of IC50 for human MT10 cells to IC50 for human MDA-MB-468 cells
How it was run: (§1)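 Ratio of the IC50 in normal M10 cells to the IC50 in each cancer line. […] The paper reports the fold difference as the normal-cell to tumour-cell IC50 ratio.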

[14] = Growth inhibition of human Detroit 551 cells at 20 uM after 48 hrs by MTT assay; type: cell-based; details: read-out: GI
How it was run: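 MTT viability assay with 48 h exposure at a single 20 μM concentration. Result given as percent inhibition of cell growth; n = 3.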

[15] = system: MDA-MB-231; assay: Cell cycle arrest in human MDA-MB-231 cells at accumulation at subG1 phase at 0.8 uM after 24 hrs by propidium iodide staining-based flow cytometric analysis (reference value: 2%); type: functional
[16] = Selectivity ratio of IC50 for human MT10 cells to IC50 for human U87MG cells; type: ADME, cell-based, U-87MG ATCC; details: MT10 cells and U87MG cells, read-out: Ratio IC50; how it was run: as §1
[17] = system: MDA-MB-468; assay: Selectivity ratio of IC50 for human Detroit 551 cells to IC50 for human MDA-MB-468 cells
[18] = system: MDA-MB-231; assay: Cell cycle arrest in human MDA-MB-231 cells at accumulation at G2/M phase at 0.8 uM after 48 hrs by propidium iodide staining-based flow cytometric analysis (reference value: 32%); type: functional

With Oc1ccc2[nH]cc(C(c3ccc(C(c4c[nH]c5ccc(O)cc45)c4c[nH]c5ccc(O)cc45)cc3)c3c[nH]c4ccc(O)cc34)c2c1 the “Ratio IC50” value [1] was 2, the IC50 [2] was 2730 nM and the Ratio IC50 [3] was > 20. The Ratio IC50 [4] was > 6.9, the Activity [5] was 40% and the Activity [6] was “tde”. For the same molecule, the Activity [7] was “tde”, the Ratio IC50 [8] was > 9.7 and the IC50 [9] was 830 nM. For the same molecule, the Ratio IC50 [10] was > 7.3, the IC50 [11] was 980 nM and the Activity [12] was 20%. For the same molecule, the Ratio IC50 [13] was 7, the inhibition at 48 h, 20 µM [14] was 47% and the Activity [15] was 6%. The selectivity ratio [16] was 2, the Ratio IC50 [17] was > 24 and the Activity [18] was 34%.
